Laboratory results from ChEMBL document CHEMBL3243953, “5-Aryl-1,5-dihydro-2H-1,4-benzodiazepin-2-one derivatives as antianxiety agents” (J Med Chem, 1977).

Experiments:
Mus musculus [1] = assay: Anticonvulsant activity in po dosed mouse by maximal electroshock test; format: functional
How it was run: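 Maximal electroshock test in mice after oral dosing, used as a measure of anticonvulsant activity; ED50 (mg/kg) reported.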

Mus musculus [2] = assay: Anticonvulsant activity in po dosed mouse assessed as inhibition of pentylene-tetrazole-induced convulsion; format: functional
How it was run: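 Antagonism of pentylenetetrazole-induced convulsions in orally dosed mice, used as a measure of tranquilizing activity; ED50 (mg/kg) reported.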

[3] = Acute toxicity in po dosed mouse; format: organism-based; details: in vivo
How it was run: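 Mice dosed orally; acute toxicity expressed as LD50 (mg/kg), calculated by the Bliss method.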

Mus musculus [4] = assay: Muscle relaxant activity in po dosed mouse assessed as muscle relaxation by rotarod test; format: functional
How it was run: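 Rotarod performance test in mice after oral dosing, used as a measure of muscle relaxant activity; result expressed as ED50 (mg/kg).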

Row | SMILES | ED50 (Mus musculus [1]) [mg/kg] | ED50 (Mus musculus [2]) [mg/kg] | LD50 [3] [mg/kg] | ED50 (Mus musculus [4]) [mg/kg]
1 | COC1(c2ccccc2)c2cc(Cl)ccc2N(C)C(=O)CN1[N+](=O)[O-] (stereo unspecified) | > 100 | > 100 | > 1000 | > 100
2 | CN1C(=O)CN=C(c2ccccc2)c2cc(Cl)ccc21 [DIAZEPAM] | 62.2 | 1.2 |  | 14.4
3 | N#CC1N=C(c2ccccc2)c2cc([N+](=O)[O-])ccc2NC1=O (stereo unspecified) | > 100 | > 100 | > 1000 | > 100
4 | O=C1Nc2ccc(Cl)cc2C(c2ccccc2)=NC1NO (stereo unspecified) | > 100 | 32 | > 1000 | > 100
5 | N#CC1N=C(c2ccccc2)c2cc(Cl)ccc2NC1=O (stereo unspecified) | > 100 | 14 | > 1000 | > 100
6 | NC1N=C(c2ccccc2)c2cc(Cl)ccc2NC1=O (stereo unspecified) | > 100 | 85 | > 1000 | > 100
7 | COC1(c2ccccc2)N=CC(=O)Nc2ccc(Cl)cc21 (stereo unspecified) | > 100 | 1.6 | > 1000 | 28.1
8 | COC1(c2ccccc2)N=CC(=O)Nc2ccc([N+](=O)[O-])cc21 (stereo unspecified) | > 100 | 1.4 | > 1000 | 19.1
9 | O=C1Nc2ccc([N+](=O)[O-])cc2C(c2ccccc2)=NC1OCCCl (stereo unspecified) | > 100 | 9.2 | > 1000 | > 100
10 | COC1(c2ccccc2)c2cc([N+](=O)[O-])ccc2NC(=O)CN1[N+](=O)[O-] (stereo unspecified) | > 100 | 13 | > 1000 | > 100
11 | O=C1Nc2ccc([N+](=O)[O-])cc2C(c2ccccc2)=NC1OCCO (stereo unspecified) | > 100 | 9.2 | > 1000 | > 100
12 | O=C1Nc2ccc(Cl)cc2C(c2ccccc2)=NC1OCCO (stereo unspecified) | > 100 | 36 | > 1000 | > 100
13 | COC1(c2ccccc2)c2cc(Cl)ccc2NC(=O)CN1[N+](=O)[O-] (stereo unspecified) | > 100 | > 100 | > 1000 | > 100
14 | COC1(c2ccccc2)N=CC(=O)N(C)c2ccc(Cl)cc21 (stereo unspecified) | 53 | 0.7 | > 1000 | 27.5
15 | O=C1Nc2ccc(Cl)cc2C(c2ccccc2)=NC1OCCCl (stereo unspecified) | > 100 | 13 | > 1000 | > 100
16 | COC1(c2ccccc2)N=CC(=O)N(C)c2ccc([N+](=O)[O-])cc21 (stereo unspecified) | 76 | 0.7 | 750 | 5.2
17 | CNC1=NC(c2ccccc2)c2cc([N+](=O)[O-])ccc2N(C)C1=O (stereo unspecified) | > 100 | > 100 | > 1000 | > 100
18 | CC(=O)OC1(c2ccccc2)c2cc([N+](=O)[O-])ccc2NC(=O)CN1[N+](=O)[O-] (stereo unspecified) | > 100 | 58 | > 1000 | > 100
